Test results reported in ChEMBL document CHEMBL4052644, “Synthesis of novel benzylidene analogues of betulinic acid as potent cytotoxic agents” (Eur J Med Chem, 2017).

What was measured:
A549 [1] = assay: Growth inhibition of human A549 cells at 10 uM after 48 hrs by SRB assay relative to control; assay type: functional; conditions: A549, 48 h, read-out: GI
Procedure, shortened: (§1)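 Primary SRB screen of every compound at a single concentration of 10 µM. Growth inhibition is expressed relative to control.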

PC-3 [2] = assay: Growth inhibition of human PC3 cells at 10 uM after 48 hrs by SRB assay relative to control; assay type: functional; conditions: PC-3, 48 h, read-out: GI; procedure, shortened: as §1
HCT-116 [3] = assay: Growth inhibition of human HCT116 cells at 10 uM after 48 hrs by SRB assay relative to control; assay type: functional; conditions: HCT-116, 48 h, read-out: GI; procedure, shortened: as §1
MCF7 [4] = assay: Growth inhibition of human MCF7 cells at 10 uM after 48 hrs by SRB assay relative to control; assay type: functional; conditions: MCF7, 48 h, read-out: GI; procedure, shortened: as §1
MIA PaCa-2 [5] = assay: Growth inhibition of human MIAPaCa2 at 10 uM after 48 hrs by SRB assay relative to control; assay type: functional; conditions: MIA PaCa-2, 48 h, read-out: GI; procedure, shortened: as §1
A549 [6] = assay: Cytotoxicity against human A549 cells assessed as reduction in cell viability after 48 hrs by SRB assay; assay type: functional, cell-based; conditions: A549, 48 h
Procedure, shortened: (§2)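 SRB assay. Compounds active at 10 µM in the primary screen were retested at 1, 2.5 and 5 µM, and IC50 was calculated from these concentrations. The normal breast epithelial line fR2 was tested alongside the cancer lines.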

PC-3 [7] = assay: Cytotoxicity against human PC3 cells assessed as reduction in cell viability after 48 hrs by SRB assay; assay type: functional, cell-based; conditions: PC-3, 48 h; procedure, shortened: as §2
HCT-116 [8] = assay: Cytotoxicity against human HCT116 cells assessed as reduction in cell viability after 48 hrs by SRB assay; assay type: functional, cell-based; conditions: HCT-116, 48 h; procedure, shortened: as §2
MCF7 [9] = assay: Cytotoxicity against human MCF7 cells assessed as reduction in cell viability after 48 hrs by SRB assay; assay type: functional, cell-based; conditions: MCF7, 48 h; procedure, shortened: as §2
MIA PaCa-2 [10] = assay: Cytotoxicity against human MIAPaCa2 cells assessed as reduction in cell viability after 48 hrs by SRB assay; assay type: functional, cell-based; conditions: MIA PaCa-2, 48 h; procedure, shortened: as §2
[11] = Cytotoxicity against human FR2 cells assessed as reduction in cell viability after 48 hrs by SRB assay; assay type: cell-based; conditions: FR2, 48 h; procedure, shortened: as §2
[12] = Selectivity index, ratio of IC50 for human FR2 cells to IC50 for human A549 cells; assay type: functional
Procedure, shortened: (§3)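 Selectivity index is the IC50 in normal breast epithelial fR2 cells divided by the IC50 in each cancer line. All IC50 values come from the SRB assay.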

[13] = Selectivity index, ratio of IC50 for human FR2 cells to IC50 for human PC3 cells; assay type: functional; procedure, shortened: as §3
[14] = Selectivity index, ratio of IC50 for human FR2 cells to IC50 for human MCF7 cells; assay type: functional; procedure, shortened: as §3
[15] = Selectivity index, ratio of IC50 for human FR2 cells to IC50 for human MIAPaCa2 cells; assay type: functional; procedure, shortened: as §3
[16] = Selectivity index, ratio of IC50 for human FR2 cells to IC50 for human HCT116 cells; assay type: functional; procedure, shortened: as §3
SK-MEL-2 = assay: Cytotoxicity against human SK-MEL-2 cells assessed as reduction in cell viability; assay type: functional, cell-based

Row | Structure (SMILES) | inhibition of growth at 10 µM (A549 [1]) [%] | inhibition of growth at 10 µM (PC-3 [2]) [%] | inhibition of growth at 10 µM (HCT-116 [3]) [%] | inhibition of growth at 10 µM (MCF7 [4]) [%] | inhibition of growth at 10 µM (MIA PaCa-2 [5]) [%] | IC50 (A549 [6]) [µM] | IC50 (PC-3 [7]) [µM] | IC50 (HCT-116 [8]) [µM] | IC50 (MCF7 [9]) [µM] | IC50 (MIA PaCa-2 [10]) [µM] | IC50 [11] [µM] | Ratio IC50 [12] | Ratio IC50 [13] | Ratio IC50 [14] | Ratio IC50 [15] | Ratio IC50 [16] | IC50 (SK-MEL-2) [µM]
1 | C=C(C)[C@@H]1CC[C@]2(C(=O)O)CC[C@]3(C)[C@H](CC[C@@H]4[C@@]5(C)C/C(=C\c6cccc(Br)c6)[C@H](O)C(C)(C)[C@@H]5CC[C@]43C)[C@@H]12 | 90 | 59 | 46 | 65 | 22 | 3.6 | 5.5 | > 10 | 8.06 | 14.4 | 15 | 4.16 | 2.72 | 1.86 | 1.041 |  | 
2 | C=C(C)[C@@H]1CC[C@]2(C(=O)O)CC[C@]3(C)[C@H](CC[C@@H]4[C@@]5(C)C/C(=C\c6cccc([N+](=O)[O-])c6)[C@H](O)C(C)(C)[C@@H]5CC[C@]43C)[C@@H]12 | 92 | 80 | 88 | 77 | 80 | 1.22 | 4.1 | 3.9 | 4.5 | 6.7 | 12.1 | 9.88 | 2.941 | 2.68 | 1.8 | 3.092 | 
3 | C=C(C)[C@@H]1CC[C@]2(C(=O)O)CC[C@]3(C)[C@H](CC[C@@H]4[C@@]5(C)C/C(=C\c6ccccc6Br)C(=O)C(C)(C)[C@@H]5CC[C@]43C)[C@@H]12 | 90 | 77 | 86 | 80 | 81 | 6.1 | 7.6 | 4.3 | 7.7 | 4.04 | 19 | 3.111 | 2.497 | 2.464 | 4.698 | 4.413 | 
4 | C=C(C)[C@@H]1CC[C@]2(C(=O)O)CC[C@]3(C)[C@H](CC[C@@H]4[C@@]5(C)C/C(=C\c6ccc(F)c(Br)c6)C(=O)C(C)(C)[C@@H]5CC[C@]43C)[C@@H]12 | 89 | 71 | 89 | 85 | 82 | 3.9 | 8.02 | 5.8 | 7.07 | 6.9 | 47.2 | 12.09 | 5.881 | 6.671 | 6.836 | 8.132 | 
5 | CC(C)[C@@H]1CC[C@]2(C(=O)O)CC[C@]3(C)[C@H](CC[C@@H]4[C@@]5(C)C=C(C#N)C(=O)C(C)(C)[C@@H]5CC[C@]43C)[C@@H]12 |  |  |  |  |  |  |  |  |  |  |  |  |  |  |  |  | 0.81
6 | C=C(C)[C@@H]1CC[C@]2(C(=O)O)CC[C@]3(C)[C@H](CC[C@@H]4[C@@]5(C)C/C(=C\c6ccc(OC)cc6)C(=O)C(C)(C)[C@@H]5CC[C@]43C)[C@@H]12 | 94 | 81 | 69 | 88 | 71 | 5.1 | 6.8 | 5.4 | 6.8 | 7.07 | 23.9 | 4.696 | 3.522 | 3.522 | 3.387 | 4.435 | 
7 | C=C(C)[C@@H]1CC[C@]2(C(=O)O)CC[C@]3(C)[C@H](CC[C@@H]4[C@@]5(C)C/C(=C\c6ccsc6)C(=O)C(C)(C)[C@@H]5CC[C@]43C)[C@@H]12 | 95 | 82 | 91 | 92 | 76 | 3.9 | 6.7 | 5.1 | 2.9 | 5.3 | 20.7 | 5.317 | 3.095 | 7.151 | 3.913 | 4.066 | 
